Reference: ChEMBL document CHEMBL4130635, “2,4-Diaminoquinazolines as Dual Toll-like Receptor (TLR) 7/8 Modulators for the Treatment of Hepatitis B Virus” (J Med Chem, 2018)
Activity calls are given as the source filed them. No cut-off for these calls is given here.

What was measured:
[1] = system: Cynomolgus monkey; assay: Proinflammatory activity in cynomolgus monkey plasma assessed as TNFalpha levels at 30 mg/kg, po after 24 hrs by Luminex assay (reference value: 285 pg/ml); type: functional, Macaca fascicularis
[2] = system: Plasma; assay: Induction of IFNalpha levels in C57BL/6J mouse plasma at 30 mg/kg, po by ELISA; type: functional
[3] = system: Cynomolgus monkey; assay: Activation of monocytes in cynomolgus monkey plasma assessed as upregulation of MCP1 levels at 3 mg/kg, po after 24 hrs by Luminex assay (reference value: 385 pg/ml); type: functional, Macaca fascicularis
[4] = system: Cynomolgus monkey; assay: Induction of G-CSF in cynomolgus monkey plasma at 1 mg/kg, po after 24 hrs by Luminex assay (reference value: 85 pg/ml); type: functional, organism-based; conditions: Macaca fascicularis
In short: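 Healthy cynomolgus monkeys given single oral doses of 1, 3, 9 and 30 mg/kg, with a 2-week wash-out planned between doses. Systemic cytokine levels in plasma were sampled at 0.5, 1, 2, 4, 9 and 24 h postdose.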

[5] = system: Liver; assay: Proinflammatory activity in C57BL/6J mouse liver assessed as IL-6 levels at 3 mg/kg, po by multiplex assay (reference value: 10 pg/g); type: functional
[6] = system: Cynomolgus monkey; assay: Activation of monocytes in cynomolgus monkey plasma assessed as upregulation of MIP1 levels at 3 mg/kg, po after 24 hrs by Luminex assay (reference value: 37 pg/ml); type: functional, Macaca fascicularis
[7] = system: Toll-like receptor 7/8 (Homo sapiens); assay: Agonist activity at TLR7/8 in human PBMCs assessed as decrease in HBeAg levels in human hepatocytes infected with HBV genotype C for 12 days followed by exposure to conditioned supernatant from up to 5 uM compound treated PBMCs measured after 42 days
[8] = biological target: D(1A) dopamine receptor (Homo sapiens, UniProt P21728); assay: Inhibition of dopamine D1 receptor (unknown origin)
[9] = system: Plasma; assay: Proinflammatory activity in C57BL/6J mouse plasma assessed as IL-6 levels at 1 mg/kg, po by multiplex assay (reference value: 505 pg/ml); type: functional
[10] = system: Liver; assay: Induction of IFNalpha levels in C57BL/6J mouse liver at 10 mg/kg, po by ELISA (reference value: 30 pg/g); type: functional
[11] = Cmax in cynomolgus monkey plasma at 9 mg/kg, po by LC-MS analysis; type: ADME, organism-based, Macaca fascicularis; set-up: dose 9 mg/kg, route oral
In short: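 Healthy cynomolgus monkeys received oral doses of 1, 3, 9 and 30 mg/kg, with a 2-week wash-out between doses. Systemic compound concentrations by LC−MS at 0.25, 0.5, 1, 2, 4, 8 and 24 h postdose.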

[12] = biological target: T1, Toll-like receptor 8 (Homo sapiens) (UniProt Q9NR97); assay: Agonist activity at human TLR8 expressed in HEK293 cells assessed as induction of receptor activation incubated for 6 hrs by NF-kappaB-luciferase reporter gene assay; type: cell-based
T1 sequence (whole entry): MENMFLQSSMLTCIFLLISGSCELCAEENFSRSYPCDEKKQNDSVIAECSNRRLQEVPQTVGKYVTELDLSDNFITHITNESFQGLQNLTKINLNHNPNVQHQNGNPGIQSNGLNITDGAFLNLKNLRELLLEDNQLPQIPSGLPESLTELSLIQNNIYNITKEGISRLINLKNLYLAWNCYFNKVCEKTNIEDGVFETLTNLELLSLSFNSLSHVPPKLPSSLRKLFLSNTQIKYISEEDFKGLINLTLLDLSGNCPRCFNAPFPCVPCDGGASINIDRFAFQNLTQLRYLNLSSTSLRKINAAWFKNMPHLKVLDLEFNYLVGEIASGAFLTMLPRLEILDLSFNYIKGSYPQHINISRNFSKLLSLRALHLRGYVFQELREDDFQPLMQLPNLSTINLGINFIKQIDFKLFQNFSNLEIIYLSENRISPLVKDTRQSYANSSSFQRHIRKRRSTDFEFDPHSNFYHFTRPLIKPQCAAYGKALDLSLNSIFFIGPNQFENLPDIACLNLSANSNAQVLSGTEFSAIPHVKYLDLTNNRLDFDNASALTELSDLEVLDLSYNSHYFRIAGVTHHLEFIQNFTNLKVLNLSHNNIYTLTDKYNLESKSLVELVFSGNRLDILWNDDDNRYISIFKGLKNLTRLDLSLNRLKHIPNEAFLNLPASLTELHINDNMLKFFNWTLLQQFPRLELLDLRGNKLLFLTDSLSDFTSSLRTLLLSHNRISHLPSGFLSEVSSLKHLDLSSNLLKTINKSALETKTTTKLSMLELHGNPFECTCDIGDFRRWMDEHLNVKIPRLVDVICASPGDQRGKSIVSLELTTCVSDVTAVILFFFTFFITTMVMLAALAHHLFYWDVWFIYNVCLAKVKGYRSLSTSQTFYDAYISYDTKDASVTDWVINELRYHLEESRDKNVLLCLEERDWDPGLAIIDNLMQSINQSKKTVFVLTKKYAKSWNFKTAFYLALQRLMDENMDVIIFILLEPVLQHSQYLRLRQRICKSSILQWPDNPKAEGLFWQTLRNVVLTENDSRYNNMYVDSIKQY

[13] = system: Plasma; assay: Proinflammatory activity in C57BL/6J mouse plasma assessed as CXCL-1 levels at 30 mg/kg, po by multiplex assay (reference value: 230 pg/ml); type: functional
[14] = Cmax in C57BL/6J mouse plasma at 10 mg/kg, po by LC-MS analysis; type: ADME, organism-based; set-up: dose 10 mg/kg, route oral
In short: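 Healthy C57BL/6 mice, groups of 15, given a single oral dose (0.3, 1, 3, 10 or 30 mg/kg) in 20% HP-β-CD. Blood drawn at 0.5 h. Three mice per group sacrificed at 0.5, 1, 2, 4 or 7 h, and compound in plasma and liver measured by LC−MS. Values rounded to whole numbers.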

[15] = system: Cynomolgus monkey; assay: Induction of ISG response in cynomolgus monkey plasma assessed as upregulation of Mx1 mRNA expression at 1 mg/kg, po after 24 hrs by Fluidigm RT-qPCR analysis (reference value: 1); type: functional, Macaca fascicularis
In short: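 Cynomolgus monkeys, single oral doses of 1, 3, 9 and 30 mg/kg with a planned 2-week wash-out between doses. Systemic ISG (ISG15, Mx1, OAS1) mRNA was measured by Fluidigm RT-qPCR at 1, 2, 4, 8 and 24 h postdose.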

[16] = biological target: TLR7 and TLR8 (Homo sapiens) (UniProt Q9NYK1+Q9NR97); assay: Agonist activity at TLR7/8 in human PBMCs co-cultured with primary human hepatocytes infected with HBV genotype C for 12 days assessed as increase in IFNalpha2 levels up to 5 uM measured after 42 days
[17] = system: Plasma; assay: Proinflammatory activity in C57BL/6J mouse plasma assessed as IL-6 levels at 0.3 mg/kg, po by multiplex assay (reference value: 505 pg/ml); type: functional
[18] = AUC in Sprague-Dawley rat at 10 mg/kg, po; type: ADME, organism-based; conditions: in vivo
In short: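 Male Sprague-Dawley rats were given 10 mg/kg orally as a solution. Compound was sampled from the portal vein, the systemic circulation and the liver.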

[19] = system: Cynomolgus monkey; assay: Proinflammatory activity in cynomolgus monkey plasma assessed as IL-8 levels at 9 mg/kg, po after 24 hrs by Luminex assay (reference value: 430 pg/ml); type: functional, Macaca fascicularis

D(1A) dopamine receptor, sequence (P21728 whole entry): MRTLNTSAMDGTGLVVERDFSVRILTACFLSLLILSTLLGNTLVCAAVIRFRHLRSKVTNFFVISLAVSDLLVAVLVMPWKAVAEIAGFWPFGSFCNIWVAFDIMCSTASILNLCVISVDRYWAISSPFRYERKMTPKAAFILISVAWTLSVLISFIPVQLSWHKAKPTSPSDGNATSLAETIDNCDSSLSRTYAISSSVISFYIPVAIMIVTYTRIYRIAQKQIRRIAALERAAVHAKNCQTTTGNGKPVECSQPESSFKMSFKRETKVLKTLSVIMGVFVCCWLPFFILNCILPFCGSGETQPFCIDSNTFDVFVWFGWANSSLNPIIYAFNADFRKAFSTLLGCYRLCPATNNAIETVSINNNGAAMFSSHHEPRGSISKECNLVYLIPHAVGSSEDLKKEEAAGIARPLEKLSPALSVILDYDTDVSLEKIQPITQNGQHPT

CCC[C@@H](CCO)Nc1nc(N)nc2c(F)cccc12
Activity [1]: 2990 pg/mL | Activity [2]: 1930 pg/mL | Activity [3]: 7720 pg/mL | Activity [4]: Below limit of detection | Activity [5]: 3225 pg/g | Activity [6]: 85 pg/mL | Activity [7]: Dose-dependent effect | IC50 [8]: > 10 µM | Activity [9]: 1150 pg/mL | Activity [10]: 1365 pg/g | Cmax [11]: 815 ng/mL | MEC [12]: 0.16 µM | Activity [13]: >10000 pg/mL | Cmax [14]: 148 ng/mL | fold change (FC) [15]: 40 | Activity [16]: Active | Activity [17]: 480 pg/mL | AUC [18]: 49 ng·h/mL | Activity [19]: 1640 pg/mL
